# Reference: ChEMBL document CHEMBL1142216, “Clinical prediction tool to identify patients with Pseudomonas aeruginosa respiratory tract infections at greatest risk for multidrug resistance” (2007)
# Key:
# Type in all cases: functional
# [1] = tested on: Pseudomonas aeruginosa; assay: Antibiotic susceptibility by resistance against Pseudomonas aeruginosa from samples collected from patients
# Procedure, shortened: (§1)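 Clinical P. aeruginosa respiratory isolates from hospitalized patients. Susceptibility testing was done by the hospital microbiology laboratory using Kirby-Bauer disk diffusion and interpreted by Clinical and Laboratory Standards Institute guidelines. Laboratory-reported susceptibilities and MICs were abstracted retrospectively. Isolates were grouped overall and by resistance to at least four drug classes (MDR versus non-MDR).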
# [2] = tested on: Pseudomonas aeruginosa; assay: Antibiotic susceptibility by resistance against MDR Pseudomonas aeruginosa from samples collected from patients; procedure, shortened: as §1
# [3] = tested on: Pseudomonas aeruginosa; assay: Antibiotic susceptibility by resistance against non-MDR Pseudomonas aeruginosa from samples collected from patients; procedure, shortened: as §1
structure (smiles),measurement,setting,value
NCC[C@H](O)C(=O)N[C@@H]1C[C@H](N)[C@@H](O[C@H]2O[C@H](CN)[C@@H](O)[C@H](O)[C@H]2O)[C@H](O)[C@H]1O[C@H]1O[C@H](CO)[C@@H](O)[C@H](N)[C@H]1O [AMIKACIN],Activity,[1],90.9%
same,Activity,[2],82%
same,Activity,[3],95.6%
C[C@H]1[C@H](NC(=O)/C(=N\OC(C)(C)C(=O)O)c2csc(N)n2)C(=O)N1S(=O)(=O)O [AZTREONAM],Activity,[1],58.1%
same,Activity,[2],18.9%
same,Activity,[3],79%
CO/N=C(\C(=O)N[C@@H]1C(=O)N2C(C(=O)[O-])=C(C[N+]3(C)CCCC3)CS[C@H]12)c1csc(N)n1 [CEFEPIME],Activity,[1],81.8%
same,Activity,[2],52.5%
same,Activity,[3],97.4%
O=C(O)c1cn(C2CC2)c2cc(N3CCNCC3)c(F)cc2c1=O [CIPROFLOXACIN],Activity,[1],42.5%
same,Activity,[2],3.3%
same,Activity,[3],63.3%
C[C@@H](O)[C@H]1C(=O)N2C(C(=O)O)=C(S[C@@H]3CN[C@H](C(=O)N(C)C)C3)[C@H](C)[C@H]12 [MEROPENEM],Activity,[1],56.1%
same,Activity,[2],17.2%
same,Activity,[3],76.9%
NC[C@H]1O[C@H](O[C@H]2[C@H](O)[C@@H](O[C@H]3O[C@H](CO)[C@@H](O)[C@H](N)[C@H]3O)[C@H](N)C[C@@H]2N)[C@H](N)C[C@@H]1O [TOBRAMYCIN],Activity,[1],67.5%
same,Activity,[2],36.9%
same,Activity,[3],83.8%
